A selection: hits, their analogues and other compounds. The true share with any hit is near 0.79%.
hIAP inh: human IAP inhibition. purified IAP, CDP-Star luminescence, 30 min. inhibition, % at 10 µM. 0.12% of 330,000 active;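 active = inhibition reaching a set limit with compound at 10 µM in the primary screen, cut at about 35% in these data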
Target sequence (P09923 whole entry, looked up): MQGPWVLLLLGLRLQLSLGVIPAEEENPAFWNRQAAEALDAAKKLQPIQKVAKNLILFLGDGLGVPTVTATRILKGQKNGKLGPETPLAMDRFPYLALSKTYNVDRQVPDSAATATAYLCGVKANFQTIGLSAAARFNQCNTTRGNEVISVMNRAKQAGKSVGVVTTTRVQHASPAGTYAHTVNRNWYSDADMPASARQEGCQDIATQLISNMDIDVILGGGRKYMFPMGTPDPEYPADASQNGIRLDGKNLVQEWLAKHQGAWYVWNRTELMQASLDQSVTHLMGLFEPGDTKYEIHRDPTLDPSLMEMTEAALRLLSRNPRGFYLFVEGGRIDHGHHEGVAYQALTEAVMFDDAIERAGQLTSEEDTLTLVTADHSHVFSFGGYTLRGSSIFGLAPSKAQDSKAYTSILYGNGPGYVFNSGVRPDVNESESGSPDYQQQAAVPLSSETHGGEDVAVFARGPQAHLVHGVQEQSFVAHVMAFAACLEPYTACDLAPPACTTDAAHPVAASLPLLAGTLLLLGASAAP
hIAP activ: increases human intestinal alkaline phosphatase activity | purified human IAP, CDP-Star luminescence, 30 min; hits give high values; 1 = vehicle-only enzyme, 0 = enzyme-free background | 0.16% of 330,000 active | activation factor at 10 µM | P09923;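 active = activation factor of the enzyme at least 2-fold when tested at 20 µM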
mIAP act: mouse IAP activation | muIAP, CDP-Star luminescence, 30 min; hits give high values; 1 = vehicle-only enzyme signal, 0 = enzyme-free wells | activation factor at 10 µM | 0.24% of 330,000 active | AID 2805;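 active = activation factor of at least 2 at 20 µM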
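Assay system: mouse IAP enzyme; reagent: chemiluminescent substrate CDP-Star; dosing: test compounds delivered from DMSO solution; schedule: 30 min at room temperature; measured by: luminescence from enzymatic CDP-Star hydrolysis; controls: DMSO-only wells and no-enzyme negative control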
bIAP inh: intestinal alkaline phosphatase (bovine) inhibition; purified bovine IAP, CDP-star luminescence, 30 min; inhibition, % at 20 µM; 190,000 tested, under 10 active; AID 1019;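 active = over 50% inhibition of intestinal alkaline phosphatase at 20 µM in the single-dose screen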
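Assay system – bovine IAP enzyme · Quantity – bovine IAP at 1/65,000,000 final dilution · Detection – CDP-star luminescence signal · Times – 30 min reaction at room temperature · Also added – CDP-star substrate at 30 µM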
mIAP block: blocks mouse intestinal alkaline phosphatase; AID 2806; purified mouse IAP, CDP-Star luminescence, 30 min; 0.2% of 330,000 active; inhibition, % at 10 µM;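 active = inhibition of at least 40% at 10 µM in the primary screen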
bIAP activator: increases bovine intestinal alkaline phosphatase activity; purified bovine IAP, CDP-star luminescence, 30 min; hits give high values; fold of DMSO-control signal, blank-subtracted; activation factor at 20 µM; 0.17% of 200,000 active; AID 1016;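 active = activation factor of 2 or more at 20 µM, a signal rise over negative controls twice the positive control's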
mIAP inh confirm: mouse IAP inhibition confirmation. inhibition, % at 10 µM. shares compounds with mIAP block. 4.7% of 11,000 active. AID 434971. purified mouse IAP, CDP-Star luminescence, 30 min;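 active = inhibition of at least 40% at 10 µM in either of the two replicates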
Hits are given with their value; . = inactive; / = no result given.

SMILES | hIAP inh | hIAP activ | mIAP act | bIAP inh | mIAP block | bIAP activator | mIAP inh confirm
Nc1nc2nc(-c3cccs3)cc(C(F)(F)F)n2n1 | . | . | . | . | . | . | /
CC(C)(C)c1nc(NC(=O)Nc2ccccc2)sc1Br | . | . | 2.92 | . | . | . | .
CCN(CC)C(=O)COc1coc(CN2CCN(c3ccccc3)CC2)cc1=O | . | . | . | / | . | / | /
S=C(NCc1ccccc1)NNc1nc2ccccc2[nH]1 | . | . | . | . | . | . | /
CNC[C@H]1Oc2ccc(NC(=O)Nc3ccc(OC)cc3)cc2C(=O)N([C@@H](C)CO)C[C@H]1C | . | . | 2.99 | / | . | / | .
CC1=C(C#N)C(=O)NC(=O)/C1=C/c1ccc(-c2ccc(S(N)(=O)=O)cc2)o1 | . | . | . | . | 54.0 | . | 70.0
CCC(C)n1c(SCc2ccccc2)nc2ccsc2c1=O (stereo unspecified) | . | . | . | . | . | . | /
COc1ccc2[nH]c(=O)c(CN(C)C(=O)c3cccs3)cc2c1 | . | . | . | / | . | / | /
COc1ccc(/C=N/N2C(=O)CSC2=S)cc1Br | . | . | . | / | . | / | /
Cc1onc(-c2ccccc2)c1CNC(=O)Nc1cccc(Cl)c1 | . | . | 4 | / | . | / | .
C=CCn1c(SCC(=O)c2ccc(O)c(O)c2)nnc1-c1ccccc1OC | . | . | . | . | . | . | /
COc1cccc(OC)c1C(=O)NCCOc1cc(C)cc(C)c1 | . | . | . | / | . | / | /
CCOC(=O)CSc1c(-c2ccc(Cl)cc2)[nH]c2ccccc12 | . | . | . | . | . | . | /
Oc1ccc(Cl)cc1-c1cc(-c2ccco2)[nH]n1 | . | . | . | . | 80 | . | 80
COc1cccc(NC(=S)NCCC(c2ccccc2)c2ccccc2)c1 | . | . | 6.21 | . | . | . | .
O=C(Nc1ccc(Cl)cc1)NC1CCCCC1Cc1ccco1 (stereo unspecified) | . | . | 7.8 | . | . | . | .
Cc1ccccc1C(=O)N1CCC(C(=O)N2CCCc3ccccc32)CC1 | . | . | . | / | . | / | /
COc1cc(NC(=O)NCC2CCN(Cc3ccccc3F)CC2)cc(OC)c1 | . | . | 3.08 | / | . | / | .
COc1cccc(NC(=O)CN(C)S(=O)(=O)c2ccc3[nH]c(=O)oc3c2)c1 | . | . | . | / | 41.6 | / | 46.3
CCn1c(CSc2nc3ccccc3s2)nnc1SCC(=O)c1ccc(O)c(O)c1 | . | . | . | . | 44.1 | . | 46.6
O=S(=O)(NC1CCCCC1Oc1ccccc1)c1ccccc1 (stereo unspecified) | . | . | . | . | . | . | /
Nc1ccc(-c2nnn(CC(=O)N3CCCCC3)n2)cc1 | . | . | . | / | . | / | /
CCOC(=O)[C@@H]1[C@H]2COc3cc(OC)ccc3[C@@H]2N2C(=O)N(c3ccc(F)cc3)C(=O)[C@]12C | . | . | . | / | . | / | /
O=C(Nc1ccccc1)Nc1csc2ccccc12 | . | . | 3.2 | / | . | / | .
COc1ccc(CCC(=O)Nc2ccc(OC)c(S(=O)(=O)N3CCCCC3)c2)cc1 | . | . | . | / | . | / | /
SMILES | hIAP inh | hIAP activ | mIAP act | bIAP inh | mIAP block | bIAP activator | mIAP inh confirm
CCOP(=O)(OCC)C(NC(=O)Nc1ccc(C)c(Cl)c1)c1ccccc1 (stereo unspecified) | . | . | 3.4 | . | . | . | .
OC[C@@H]1[C@@H](c2ccc(Cl)cc2)C(c2cccc(Cl)c2)=NN1c1ccccc1 | / | / | 2.3 | / | . | / | .
CC(C)C1Nc2ccc(S(N)(=O)=O)cc2C2C=CCC21 (stereo unspecified) | . | . | . | . | 48 | . | 45
Cc1ccc(C)c(SCC(=O)N(C)CC(=O)Nc2ccc(N3CCOCC3)cc2)c1 | . | . | . | / | . | / | /
CC(C)Oc1ccc(C2NC(=O)c3ccccc3O2)cc1 (stereo unspecified) | . | . | . | / | . | / | /
O=C(Nc1nnc(S(=O)(=O)N2CCN(c3ccc(F)cc3)CC2)s1)c1ccccc1 | . | . | . | / | . | / | /
Cc1cc(C)cc(NC(=O)NCC2CCN(Cc3cc(C)ccc3C)CC2)c1 | . | . | 3.56 | / | . | / | .
C[C@H](CO)N1C[C@H](C)[C@@H](CN(C)C(=O)Nc2ccccc2)Oc2ccc(NC(=O)Nc3ccccc3)cc2C1=O | . | . | 3.07 | / | . | / | .
O=C(NCC(F)(F)F)c1ccc(S(=O)(=O)Nc2ccccc2N2CCCC2)cc1 | . | . | . | / | . | / | /
Cc1cc(SCC(=O)OC(C)C(=O)N(C)c2ccccc2)nc2ccccc12 (stereo unspecified) | . | . | . | / | . | / | /
O=C1N=c2ccccc2=C1c1sc(=S)n(NC(=O)c2ccccc2)c1O | . | . | . | / | 64 | / | 64
COc1ccc2c(c1)CCc1c-2nc2ccccc2c1N1CCOCC1 | . | . | . | / | . | / | /
Cc1ccc2[nH]c(=O)c(C(c3nnnn3CC3CCCO3)N3CCc4ccccc4C3)cc2c1 (stereo unspecified) | . | . | . | . | 70 | . | 74
CCN(CC)S(=O)(=O)c1ccc(NC(=O)Nc2cccc(C(F)(F)F)c2)cc1 | . | . | 2.81 | . | . | . | .
COc1ccccc1NC(=O)CCNS(=O)(=O)c1ccc2[nH]c(=O)oc2c1 | . | . | . | / | 41.3 | / | 73.5
COCC1CCCN(C(=O)c2cc(COc3ccc4ncccc4c3)on2)C1 (stereo unspecified) | . | . | . | / | . | / | /
O=C(Nc1ccc(Cl)c(Cl)c1)Nc1cc(C(=O)N2CCOCC2)ccc1N1CCCCC1 | . | . | 10.1 | / | . | / | .
O=C(Nc1cnn(Cc2ccccc2)c1)NC12CC3CC(CC(C3)C1)C2 | . | . | 2.12 | . | . | . | .
O=C(CSc1nnc(-c2ccco2)c(-c2ccco2)n1)Nc1ccccc1 | . | . | . | . | 45.3 | . | 54.0
COc1ccccc1CNC(=O)CCNS(=O)(=O)c1ccc2[nH]c(=O)oc2c1 | . | . | . | / | 40.8 | / | 74.6
Cc1ccc2[nH]c(=O)c(C(c3nnnn3C3CCCC3)N3CCCc4ccccc43)cc2c1 (stereo unspecified) | . | . | . | . | 57 | . | 60
C[C@H](CO)N1C[C@H](C)[C@@H](CN(C)S(C)(=O)=O)Oc2ccc(NC(=O)Nc3ccc4c(c3)OCO4)cc2C1=O | . | . | . | / | . | / | /
Cc1ccc(C)c(N(CC(=O)N2CCCC2)S(C)(=O)=O)c1 | . | . | . | / | . | / | /
O=C(CSc1nnc(-c2ccco2)o1)c1ccccc1 | . | . | . | . | 44 | . | 43
Oc1cc2c(cc1O)[C@H]1c3ccc(O)c(O)c3OC[C@@]1(O)C2 | . | . | . | / | 60 | / | 53
COc1ccccc1/C=c1\sc2nc(-c3ccco3)nn2c1=O | . | . | . | . | 42.4 | . | 70.4
O=S(=O)(c1ccccc1Cl)N1CCC(Cc2ccccc2)CC1 | . | . | . | / | . | / | /
COc1cc(NC(=S)NCCC(c2ccccc2)c2ccccc2)cc(OC)c1 | . | . | 5.13 | . | . | . | .
